≈ marks a conversion by molar mass, not a printed value. Calls of active or inactive are those of the source. The rule behind the calls is not given here.
What was measured:
HCT-8 [1] = assay: Cell cycle arrest in human HCT8 cells assessed as accumulation at S phase at 25 ug/mL after 24 hrs by propidium iodide staining-based flow cytometric analysis (reference value: 39.43%); assay type: ADME; conditions: hct-8, 24 h
Acinetobacter baumannii [2] = assay: Antibacterial activity against Acinetobacter baumannii 125 assessed as growth inhibition at 1 mg/mL after 24 hrs by agar-disk diffusion technique; assay type: functional, organism-based
In short: (§1)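 Agar-disk diffusion, adapted: plates seeded with 0.5 McFarland suspension prepared from 24 h cultures; 5 µL of a 1 mg/mL compound solution spotted onto the seeded solid medium; incubated 24 h at 37 °C. Stocks made in DMSO.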

Acinetobacter baumannii [3] = assay: Antibacterial activity against Acinetobacter baumannii 247 assessed as growth inhibition at 1 mg/mL after 24 hrs by agar-disk diffusion technique; assay type: functional, organism-based; in short: as §1
[4] = Induction of apoptosis in human HCT8 cells assessed as viable cells at 50 ug/mL after 24 hrs by Annexin V-FITC and propidium iodide staining-based flow cytometric analysis (reference value: 87.7%); assay type: cell-based, HCT-8; conditions: read-out: Activity
HCT-8 [5] = assay: Decrease in NAT2 gene expression in human HCT8 cells at 25 ug/mL after 24 hrs by RT-PCR analysis; assay type: ADME, cell-based; conditions: hct-8, 24 h
Proteus mirabilis = assay: Antibacterial activity against Proteus mirabilis 1751 assessed as growth inhibition at 1 mg/mL after 24 hrs by agar-disk diffusion technique; assay type: functional, organism-based; in short: as §1
HCT-8 [6] = assay: Induction of apoptosis in human HCT8 cells assessed as late apoptotic cells at 50 ug/mL after 24 hrs by Annexin V-FITC and propidium iodide staining-based flow cytometric analysis (reference value: 2.97%); assay type: cell-based; conditions: hct-8, 24 h
HCT-8 [7] = assay: Induction of apoptosis in human HCT8 cells assessed as early apoptotic cells at 50 ug/mL after 24 hrs by Annexin V-FITC and propidium iodide staining-based flow cytometric analysis (reference value: 1.57%); assay type: cell-based; conditions: hct-8, 24 h
Acinetobacter baumannii [8] = assay: Antibacterial activity against Acinetobacter baumannii 135 assessed as growth inhibition at 1 mg/mL after 24 hrs by agar-disk diffusion technique; assay type: functional, organism-based; in short: as §1
Morganella morganii = assay: Antibacterial activity against Morganella morganii 2810 assessed as growth inhibition at 1 mg/mL after 24 hrs by agar-disk diffusion technique; assay type: functional, organism-based; in short: as §1
HCT-8 [9] = assay: Cell cycle arrest in human HCT8 cells assessed as accumulation at G0/G1 phase at 25 ug/mL after 24 hrs by propidium iodide staining-based flow cytometric analysis (reference value: 46.43%); assay type: ADME; conditions: hct-8, 24 h
[10] = system: Radical scavenging activity; assay: Antioxidant activity assessed as DPPH radical scavenging activity at 0.1 mg/mL after 30 mins under dark conditions by spectrophotometric analysis relative to control; assay type: functional
In short: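 Compounds dissolved in methanol at 0.1 mg/mL; 0.2 mL mixed with 1.8 mL of 2 × 10^-4 M DPPH in methanol and kept in the dark 30 min. Absorbance read at 517 nm. The blank was DPPH plus methanol. TAC (%) = (Abs initial − Abs 30 min)/Abs initial × 100.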

HCT-8 [11] = assay: Cytotoxicity against human HCT8 cells at 50 ug/mL after 24 hrs by trypan blue exclusion assay; assay type: cell-based; conditions: hct-8, 24 h
In short: (§2)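 HCT8 cells (3 × 10^5 per 3.5-cm well) treated 24 h, then trypsinised, spun and resuspended in PBS. Suspension mixed 1:1 with 0.4% trypan blue for 1 min and viable/non-viable cells counted on a haemocytometer. Each experiment repeated three times.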

HCT-8 [12] = assay: Cell cycle arrest in human HCT8 cells assessed as accumulation at G2/M phase at 25 ug/mL after 24 hrs by propidium iodide staining-based flow cytometric analysis (reference value: 13.83%); assay type: ADME; conditions: hct-8, 24 h
Acinetobacter baumannii [13] = assay: Antibacterial activity against Acinetobacter baumannii 136 assessed as growth inhibition at 1 mg/mL after 24 hrs by agar-disk diffusion technique; assay type: functional, organism-based; in short: as §1
Staphylococcus aureus = assay: Antibacterial activity against Staphylococcus aureus assessed as growth inhibition at 1 mg/mL after 24 hrs by agar-disk diffusion technique; assay type: functional, organism-based; in short: as §1
HCT-8 [14] = assay: Induction of apoptosis in human HCT8 cells assessed as necrotic cells at 50 ug/mL after 24 hrs by Annexin V-FITC and propidium iodide staining-based flow cytometric analysis (reference value: 7.73%); assay type: cell-based; conditions: hct-8, 24 h
Pseudomonas aeruginosa [15] = assay: Antibacterial activity against Pseudomonas aeruginosa ATCC 27853 assessed as growth inhibition at 1 mg/mL after 24 hrs by agar-disk diffusion technique; assay type: functional, organism-based; in short: as §1
Klebsiella pneumoniae = assay: Antibacterial activity against Klebsiella pneumoniae 1756 assessed as growth inhibition at 1 mg/mL after 24 hrs by agar-disk diffusion technique; assay type: functional, organism-based; in short: as §1
Pseudomonas putida = assay: Antibacterial activity against Pseudomonas putida 160 assessed as growth inhibition at 1 mg/mL after 24 hrs by agar-disk diffusion technique; assay type: functional, organism-based; in short: as §1
HCT-8 [16] = assay: Induction of apoptosis in human HCT8 cells assessed as early apoptotic cells at 25 ug/mL after 24 hrs by Annexin V-FITC and propidium iodide staining-based flow cytometric analysis (reference value: 1.57%); assay type: cell-based; conditions: hct-8, 24 h
HCT-8 [17] = assay: Cytotoxicity against human HCT8 cells at 25 ug/mL after 24 hrs by trypan blue exclusion assay; assay type: cell-based; conditions: hct-8, 24 h; in short: as §2
Escherichia coli = assay: Antibacterial activity against Escherichia coli 1777 assessed as growth inhibition at 1 mg/mL after 24 hrs by agar-disk diffusion technique; assay type: functional, organism-based; in short: as §1
[18] = Induction of apoptosis in human HCT8 cells assessed as viable cells at 25 ug/mL after 24 hrs by Annexin V-FITC and propidium iodide staining-based flow cytometric analysis (reference value: 87.7%); assay type: cell-based, HCT-8; conditions: read-out: Activity
Citrobacter koseri = assay: Antibacterial activity against Citrobacter koseri 1742 assessed as growth inhibition at 1 mg/mL after 24 hrs by agar-disk diffusion technique; assay type: functional, organism-based; in short: as §1
Pseudomonas aeruginosa [19] = assay: Antibacterial activity against Pseudomonas aeruginosa 165 assessed as growth inhibition at 1 mg/mL after 24 hrs by agar-disk diffusion technique; assay type: functional, organism-based; in short: as §1
HCT-8 [20] = assay: Cell cycle arrest in human HCT8 cells assessed as accumulation at G0/G1 phase at 12.5 ug/mL after 24 hrs by propidium iodide staining-based flow cytometric analysis (reference value: 46.43%); assay type: ADME; conditions: hct-8, 24 h
HCT-8 [21] = assay: Induction of apoptosis in human HCT8 cells assessed as late apoptotic cells at 25 ug/mL after 24 hrs by Annexin V-FITC and propidium iodide staining-based flow cytometric analysis (reference value: 2.97%); assay type: cell-based; conditions: hct-8, 24 h
Staphylococcus hominis = assay: Antibacterial activity against Staphylococcus hominis 1813 assessed as growth inhibition at 1 mg/mL after 24 hrs by agar-disk diffusion technique; assay type: functional, organism-based; in short: as §1
Enterococcus faecalis = assay: Antibacterial activity against Enterococcus faecalis 2920 assessed as growth inhibition at 1 mg/mL after 24 hrs by agar-disk diffusion technique; assay type: functional, organism-based; in short: as §1
Acinetobacter baumannii [22] = assay: Antibacterial activity against Acinetobacter baumannii 122 assessed as growth inhibition at 1 mg/mL after 24 hrs by agar-disk diffusion technique; assay type: functional, organism-based; in short: as §1
Pseudomonas aeruginosa [23] = assay: Antibacterial activity against Pseudomonas aeruginosa 1144 assessed as growth inhibition at 1 mg/mL after 24 hrs by agar-disk diffusion technique; assay type: functional, organism-based; in short: as §1
HCT-8 [24] = assay: Cell cycle arrest in human HCT8 cells assessed as accumulation at S phase at 12.5 ug/mL after 24 hrs by propidium iodide staining-based flow cytometric analysis (reference value: 39.43%); assay type: ADME; conditions: hct-8, 24 h
HCT-8 [25] = assay: Induction of apoptosis in human HCT8 cells assessed as necrotic cells at 25 ug/mL after 24 hrs by Annexin V-FITC and propidium iodide staining-based flow cytometric analysis (reference value: 7.73%); assay type: cell-based; conditions: hct-8, 24 h
[26] = system: Mycobacterium tuberculosis; assay: Antimycobacterial activity against Mycobacterium tuberculosis after 8 days by micro plate Alamar Blue assay; assay type: functional; conditions: 192 h
In short: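 Clinical M. tuberculosis strain grown in Middlebrook 7H9 broth. Compounds were dissolved in DMSO and serially diluted twofold on the plate, final 25 to 0.012 µg/mL. Plates were sealed and held 8 days at 37 °C. Alamar Blue with 10% Tween 80 (1:1) was then added for another 24 h at 37 °C. MIC was the lowest concentration preventing the blue-to-pink change.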

Acinetobacter baumannii [27] = assay: Antibacterial activity against Acinetobacter baumannii 192 assessed as growth inhibition at 1 mg/mL after 24 hrs by agar-disk diffusion technique; assay type: functional, organism-based; in short: as §1
Enterobacter cloacae = assay: Antibacterial activity against Enterobacter cloacae 1845 assessed as growth inhibition at 1 mg/mL after 24 hrs by agar-disk diffusion technique; assay type: functional, organism-based; in short: as §1
HCT-8 [28] = assay: Cell cycle arrest in human HCT8 cells assessed as accumulation at G2/M phase at 12.5 ug/mL after 24 hrs by propidium iodide staining-based flow cytometric analysis (reference value: 13.83%); assay type: ADME; conditions: hct-8, 24 h
HCT-8 [29] = assay: Decrease in NAT1 gene expression in human HCT8 cells at 25 ug/mL after 24 hrs by RT-PCR analysis; assay type: ADME, cell-based; conditions: hct-8, 24 h

SMILES | Activity (HCT-8 [1]) | growth inhibition (GI) (Acinetobacter baumannii [2]) | growth inhibition (GI) (Acinetobacter baumannii [3]) | viability at 24 h, 50 ug/mL [4] | growth inhibition (GI) (Proteus mirabilis) | Activity (HCT-8 [6]) | Activity (HCT-8 [7]) | growth inhibition (GI) (Acinetobacter baumannii [8]) | growth inhibition (GI) (Morganella morganii) | Activity (HCT-8 [9]) | TAC [10] | Activity (HCT-8 [11]) | Activity (HCT-8 [12]) | growth inhibition (GI) (Acinetobacter baumannii [13]) | growth inhibition (GI) (Staphylococcus aureus) | Activity (HCT-8 [14]) | growth inhibition (GI) (Pseudomonas aeruginosa [15]) | growth inhibition (GI) (Klebsiella pneumoniae) | growth inhibition (GI) (Pseudomonas putida) | growth inhibition (GI) (Escherichia coli) | other results
NC(=S)/C=C/c1ccc(Cl)cc1 | 56.31% | inactive | inactive | 18.7% | inactive | 33.7% | 22.7% | Active | inactive | 31.35% | 15.7% | Toxic | 13.01% | Active | Active | 24.9% | inactive | inactive | Active | – | Activity (HCT-8 [5]): Toxic
NC(S)(/C=C/c1ccc(Cl)cc1)NNC(=O)c1ccncc1 (stereo unspecified) | – | Active | Active | – | Active | – | – | Active | Active | – | 25.7% | – | – | Active | Active | – | Active | Active | Active | Active | Activity (HCT-8 [16]): 1.63%; Activity (HCT-8 [17]): Toxic; viability at 24 h, 25 ug/mL [18]: 55.4%; growth inhibition (GI) (Citrobacter koseri): Active; growth inhibition (GI) (Pseudomonas aeruginosa [19]): Active; Activity (HCT-8 [20]): 52.35%; Activity (HCT-8 [21]): 19.3%; growth inhibition (GI) (Staphylococcus hominis): Active; growth inhibition (GI) (Enterococcus faecalis): Active; growth inhibition (GI) (Acinetobacter baumannii [22]): Active; growth inhibition (GI) (Pseudomonas aeruginosa [23]): Active; Activity (HCT-8 [24]): 29.41%; Activity (HCT-8 [25]): 23.7%; MIC [26]: 6.25 µg/mL (≈ 18.7 µM); growth inhibition (GI) (Acinetobacter baumannii [27]): Active; growth inhibition (GI) (Enterobacter cloacae): Active; Activity (HCT-8 [28]): 15.59%
NC(=S)/C=C/c1ccccc1 | 43.45% | – | – | 28.3% | Active | 36% | 12.9% | Active | – | 33.09% | 35.7% | Toxic | 27.82% | Active | Active | 22.9% | – | Active | Active | Active | Activity (HCT-8 [29]): Toxic; growth inhibition (GI) (Citrobacter koseri): Active; growth inhibition (GI) (Pseudomonas aeruginosa [19]): Active; growth inhibition (GI) (Staphylococcus hominis): Active; growth inhibition (GI) (Acinetobacter baumannii [22]): Active; growth inhibition (GI) (Enterobacter cloacae): Active
